Assay results as given in ChEMBL document CHEMBL1136016, “Synthesis, biological activity, and molecular modeling investigation of new pyrazolo[4,3-e]-1,2,4-triazolo[1,5-c]pyrimidine derivatives as human A(3) adenosine receptor antagonists” (J Med Chem, 2002).
One block for each compound: values may come before it.

Columns and labels:
[1] = target: Adenosine receptors; A2b & A3 (Homo sapiens) (UniProt P29275+P0DMS8); assay: Selectivity ratio (h2B/hA3); assay type: protein assay
[2] = target: Adenosine receptors; A1 & A3 (Homo sapiens) (UniProt P30542+P0DMS8); assay: Selectivity ratio (hA1/hA3); assay type: protein assay
[3] = target: T1, Adenosine receptor A1 (Homo sapiens, UniProt P30542); assay: Displacement of [3H]DPCPX from human Adenosine A1 receptor expressed in CHO cells; range 324-475; assay type: cell-based
T1 sequence (P30542 whole entry): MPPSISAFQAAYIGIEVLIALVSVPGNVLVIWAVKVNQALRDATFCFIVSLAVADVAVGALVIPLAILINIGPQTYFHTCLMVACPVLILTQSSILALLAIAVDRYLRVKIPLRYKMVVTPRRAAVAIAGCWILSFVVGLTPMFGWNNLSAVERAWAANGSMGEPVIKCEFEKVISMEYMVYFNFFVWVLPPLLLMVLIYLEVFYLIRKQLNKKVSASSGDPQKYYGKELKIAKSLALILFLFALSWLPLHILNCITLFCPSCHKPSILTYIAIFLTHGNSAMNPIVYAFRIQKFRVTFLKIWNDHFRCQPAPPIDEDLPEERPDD

[4] = target: T2, Adenosine receptor A2b (Homo sapiens, UniProt P29275); assay: Displacement of [3H]-DPCPX from human Adenosine A2B receptor expressed in HEK293 cells; range 91-148; assay type: cell-based
T2 sequence (P29275 whole entry): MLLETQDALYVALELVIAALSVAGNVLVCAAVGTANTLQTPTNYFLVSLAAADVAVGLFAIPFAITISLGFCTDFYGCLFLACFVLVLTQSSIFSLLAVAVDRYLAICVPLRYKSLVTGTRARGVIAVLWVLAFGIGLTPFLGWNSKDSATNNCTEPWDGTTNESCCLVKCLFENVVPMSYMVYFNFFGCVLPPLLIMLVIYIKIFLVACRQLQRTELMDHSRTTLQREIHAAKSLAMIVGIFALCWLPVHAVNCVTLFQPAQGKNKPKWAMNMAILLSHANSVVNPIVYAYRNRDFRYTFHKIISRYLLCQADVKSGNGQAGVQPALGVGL
Procedure, shortened: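 Competition binding on membranes of HEK-293 cells carrying recombinant human A2B receptor. Incubation 60 min at 25 °C in 50 mM Tris HCl pH 7.4 with 10 mM MgCl2, 1 mM EDTA, 0.1 mM benzamidine and 2 IU/mL adenosine deaminase. Radioligand 40 nM [3H]DPCPX, at least six to eight test concentrations. NECA defined nonspecific binding. Bound ligand separated on glass-fibre filters and counted; n = 3-6.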

[5] = target: T3, Adenosine receptor A3 (Homo sapiens, UniProt P0DMS8); assay: Displacement of [3H]MRE3008-F20 from human Adenosine A3 receptor expressed in HEK cells; range 3.05-3.78; assay type: cell-based, HEK293
T3 sequence (P0DMS8 whole entry): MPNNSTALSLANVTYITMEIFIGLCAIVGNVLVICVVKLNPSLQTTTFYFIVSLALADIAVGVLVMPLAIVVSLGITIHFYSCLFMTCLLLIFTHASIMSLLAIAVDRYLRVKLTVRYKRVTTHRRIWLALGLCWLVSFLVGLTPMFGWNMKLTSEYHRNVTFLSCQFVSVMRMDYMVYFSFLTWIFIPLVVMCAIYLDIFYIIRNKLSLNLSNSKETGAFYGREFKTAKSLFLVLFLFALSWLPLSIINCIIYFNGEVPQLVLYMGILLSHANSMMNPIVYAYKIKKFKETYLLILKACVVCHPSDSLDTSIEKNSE

[6] = target: T3, Adenosine receptor A3; assay: Inhibition of IB-MECA agonist-mediated cAMP production in CHO cell membranes expressing human Adenosine A3 receptor; range 15-44; assay type: functional, cell-based
Procedure, shortened: (§1)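 Human A3-CHO membranes (in 50 mM Tris HCl, 10 mM MgCl2, 1 mM EDTA, pH 7.4) were preincubated for 10 min at 37 °C with 5 µM GTP, 0.5 mM Ro 20-1724 and 2.0 IU/mL adenosine deaminase. IB-MECA (100 nM) or antagonist was then added with 1 mM ATP and forskolin for 10 min. The reaction was stopped by 2 min boiling. cAMP was measured by [3H]cAMP competitive protein binding using beef adrenal binding protein, 150 min at 4 °C.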

[7] = target: T4, Adenosine receptor A2a (Homo sapiens, UniProt P29274); assay: Displacement of [3H]SCH-58261 from human Adenosine A2A receptor expressed in HEK293 cells; range 114-179; assay type: cell-based
[8] = target: T1, Adenosine receptor A1; assay: Displacement of [3H]DPCPX from human Adenosine A1 receptor expressed in CHO cells; range 436-810; assay type: cell-based
Procedure, shortened: (§2)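 Human recombinant A1 receptor in CHO cell membranes, resuspended in 50 mM Tris HCl pH 7.4. Displacement run 120 min at 25 °C with 1 nM [3H]DPCPX, 50 µg protein per assay, and at least six to eight test concentrations. Nonspecific binding defined with CHA. Bound and free separated on glass-fiber filters; filter radioactivity counted. n = 3-6.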

[9] = target: T2, Adenosine receptor A2b; assay: Displacement of [3H]DPCPX binding at human Adenosine A2B receptor expressed in HEK293 cells; assay type: cell-based
Procedure, shortened: (§3)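 Membranes from HEK-293 cells with human recombinant A2B receptor. Incubation 60 min at 25 °C in 50 mM Tris HCl, 10 mM MgCl2, 1 mM EDTA, 0.1 mM benzamidine, pH 7.4, with 2 IU/mL adenosine deaminase and 40 nM [3H]DPCPX. At least six to eight test concentrations. Nonspecific binding defined with NECA. n = 3-6.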

[10] = target: T3, Adenosine receptor A3; assay: Displacement of [3H]MRE3008-F20 from human Adenosine A3 receptor expressed in HEK cells; range 19-34; assay type: cell-based, HEK293
[11] = target: T3, Adenosine receptor A3; assay: Inhibition of IB-MECA agonist-mediated cAMP production in CHO cell membranes expressing human Adenosine A3 receptor; range 130-279; assay type: functional, cell-based
[12] = target: T4, Adenosine receptor A2a; assay: Displacement of [3H]SCH-58261 from human Adenosine A2A receptor expressed in HEK293 cells; assay type: cell-based
[13] = target: T1, Adenosine receptor A1; assay: Displacement of [3H]DPCPX from human Adenosine A1 receptor expressed in CHO cells; range 552-676; assay type: cell-based
Procedure, shortened: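 Competition binding on membranes of CHO cells stably expressing human A1 receptor, resuspended in 50 mM Tris HCl pH 7.4. Incubation 120 min at 25 °C with 1 nM [3H]DPCPX, 50 µg protein per assay and at least six to eight test concentrations. CHA defined nonspecific binding. Bound ligand separated on glass-fibre filters and counted; n = 3-6.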

[14] = target: T3, Adenosine receptor A3; assay: Displacement of [3H]MRE3008-F20 from human Adenosine A3 receptor expressed in HEK cells; range 2.0-3.1; assay type: cell-based, HEK293
[15] = target: T4, Adenosine receptor A2a; assay: Displacement of [3H]SCH-58261 from human Adenosine A2A receptor expressed in HEK293 cells; range 362-445; assay type: cell-based
[16] = target: T2, Adenosine receptor A2b; assay: Displacement of [3H]DPCPX from human Adenosine A2B receptor expressed in HEK293 cells; range 25-40; assay type: cell-based
Procedure, shortened: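 HEK-293 membranes expressing the human receptor were incubated 60 min at 25 °C. Six to eight test concentrations were used. Nonspecific binding was set with NECA. n = 3-6.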

[17] = target: T1, Adenosine receptor A1; assay: Displacement of [3H]DPCPX from human Adenosine A1 receptor expressed in CHO cells; assay type: cell-based; procedure, shortened: as §2
[18] = target: T3, Adenosine receptor A3; assay: Displacement of […] from human Adenosine A3 receptor expressed in CHO cells; assay type: cell-based
Procedure, shortened: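 Membranes of CHO cells stably expressing human A3 receptor (50 µg protein/assay), incubated in duplicate with 1 nM [3H]MRE3008-F20 in 50 mM Tris HCl, 10 mM MgCl2 (pH 7.4) and six to eight ligand concentrations, 120 min at 4 °C. Nonspecific binding was set with 1 µM MRE3008-F20. Separation was by GF/B filtration and scintillation counting; n = 3-6.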

[19] = target: T4, Adenosine receptor A2a; assay: Displacement of [3H]SCH-58261 from human Adenosine A2A receptor expressed in CHO cells; assay type: cell-based
Procedure, shortened: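 Membranes from CHO cells expressing the human receptor (50 µg protein) with [3H]SCH58261 and six to eight competitor concentrations. Incubated 60 min at 25 °C. Nonspecific binding was set with NECA.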

[20] = target: T2, Adenosine receptor A2b; assay: Displacement of [3H]DPCPX from human Adenosine A2B receptor expressed in HEK293 cells; range 88-165; assay type: cell-based; procedure, shortened: as §3
[21] = target: T3, Adenosine receptor A3; assay: Displacement of [3H]MRE3008-F20 binding at human Adenosine A3 receptor expressed in HEK cells; range 0.82-1.02; assay type: cell-based, HEK293
[22] = target: T1, Adenosine receptor A1; assay: Displacement of [3H]DPCPX from human Adenosine A1 receptor expressed in CHO cells; range 222-400; assay type: cell-based; procedure, shortened: as §2
[23] = target: T4, Adenosine receptor A2a; assay: Displacement of [3H]SCH-58261 from human Adenosine A2A receptor expressed in HEK293 cells; […]; assay type: cell-based
[24] = target: T3, Adenosine receptor A3; assay: Inhibition of IB-MECA agonist-mediated cAMP production in membranes of CHO cells expressing human Adenosine A3 receptor; assay type: functional, cell-based; procedure, shortened: as §1

T4 sequence (P29274 whole entry): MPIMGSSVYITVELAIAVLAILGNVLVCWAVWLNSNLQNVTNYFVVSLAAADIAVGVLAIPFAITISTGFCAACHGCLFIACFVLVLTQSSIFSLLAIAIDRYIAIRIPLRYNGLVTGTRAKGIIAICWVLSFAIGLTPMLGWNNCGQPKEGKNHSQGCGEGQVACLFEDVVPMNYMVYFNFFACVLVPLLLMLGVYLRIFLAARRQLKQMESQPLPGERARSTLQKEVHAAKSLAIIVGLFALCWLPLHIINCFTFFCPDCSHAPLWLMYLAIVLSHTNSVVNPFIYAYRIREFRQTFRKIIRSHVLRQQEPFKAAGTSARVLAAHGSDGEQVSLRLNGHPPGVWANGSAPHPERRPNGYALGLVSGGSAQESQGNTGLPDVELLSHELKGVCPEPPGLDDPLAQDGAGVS

Compound: COc1ccc(NC(=O)Nc2nc3ccc(Cl)cc3c3nc(-c4ccco4)nn23)cc1
- Ratio [1]: 158
- Ratio [2]: 43

Compound: CCCCn1cc2c(nc(NC(=O)Nc3ccc([N+](=O)[O-])cc3)n3nc(-c4ccco4)nc23)n1
- Ki [17]: 584 nM
- Ki [9]: 52 nM
- Ki [18]: 0.55 nM
- Ki [19]: 503 nM
- Ratio [1]: 96
- Ratio [2]: 1060

Compound: O=C(Nc1cccc(Cl)c1)Nc1nc2ccc(Cl)cc2c2nc(-c3ccco3)nn12
- Ratio [1]: 157
- Ratio [2]: 54

Compound: CCCCn1cc2c(nc(NC(=O)Nc3ccc(Br)cc3)n3nc(-c4ccco4)nc23)n1
- Ki [20]: 121 nM
- Ki [21]: 0.91 nM
- Ki [22]: 300 nM
- Ki [23]: 66 nM
- Ratio [1]: 133
- Ratio [2]: 330

Compound: CCCCn1cc2c(nc(NC(=O)Nc3cccc(Cl)c3)n3nc(-c4ccco4)nc23)n1
- Ratio [1]: 116
- Ratio [2]: 408

Further lines, results first:

- Ratio [1]: 512
- Ratio [2]: 875
Compound: Cn1cc2c(nc(NC(=O)Nc3cccc(Cl)c3)n3nc(-c4ccco4)nc23)n1

- Ki [3]: 392 nM
- Ki [4]: 116 nM
- Ki [5]: 3.4 nM
- IC50 [6]: 26 nM
- Ki [7]: 143 nM
- Ratio [1]: 34
- Ratio [2]: 115
Compound: Cn1cc2c(nc(NC(=O)Nc3ccc(Cl)c(Cl)c3)n3nc(-c4ccco4)nc23)n1

- Ki [8]: > 10000 nM
- Ki [9]: > 10000 nM
- Ki [10]: 25 nM
- IC50 [11]: 190 nM
- Ki [12]: 594 nM
- Ratio [1]: > 400
- Ratio [2]: > 400
Compound: Cn1cc2c(nc(NC(=O)Nc3ccc(S(=O)(=O)O)cc3)n3nc(-c4ccco4)nc23)n1

- Ki [13]: 611 nM
- Ki [14]: 2.5 nM
- Ki [15]: 401 nM
- Ki [16]: 31 nM
- Ratio [1]: 12
- Ratio [2]: 244
Compound: CCCn1cc2c(nc(NC(=O)Nc3ccc(Cl)c(Cl)c3)n3nc(-c4ccco4)nc23)n1

- Ki [17]: 1110 nM
- Ki [9]: 180 nM
- Ki [18]: 0.43 nM
- IC50 [24]: 5.5 nM
- Ki [19]: 695 nM
- Ratio [1]: 419
- Ratio [2]: 2590
Compound: Cn1cc2c(nc(NC(=O)Nc3ccc([N+](=O)[O-])cc3)n3nc(-c4ccco4)nc23)n1
